Experimental findings from ChEMBL document CHEMBL2062368, “The cell adhesion and proliferation activities of a peptide derived from human tenascin-C are dependent on two Ile residues” (Bioorg Med Chem, 2012) are described below.

Type in all cases: cell-based
Holding throughout (details): NIH3T3

Assay [1] addresses T1, Syndecan-4 (Mus musculus) (UniProt O35988).
T1 sequence (whole entry): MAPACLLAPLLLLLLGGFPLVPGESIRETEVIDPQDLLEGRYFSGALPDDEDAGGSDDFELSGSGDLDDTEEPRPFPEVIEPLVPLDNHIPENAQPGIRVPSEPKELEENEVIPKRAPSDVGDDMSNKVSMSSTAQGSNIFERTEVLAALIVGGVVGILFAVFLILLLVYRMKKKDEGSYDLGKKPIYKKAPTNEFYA
Briefly: Binding affinity to syndecan 4 in mouse NIH/3T3 cells assessed as stimulation of beta 1 integrin-mediated cell spreading at 50 ug/ml […] by microscopic analysis. Summed up:
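Fibronectin-coated, BSA-blocked wells; NIH-3T3 cells incubated with peptide (50 µg/ml) or PBS control for 1 h at 37 °C, then washed. Spread cells counted under a microscope in 4 independent fields; mean ± S.E. of triplicates.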

Assay [2] addresses T1, Syndecan-4 (Mus musculus). Kind of assay: Binding affinity to syndecan 4 in mouse NIH/3T3 cells assessed as stimulation of beta 1 integrin-mediated cell adhesion at 50 ug/ml […] by microscopic analysis. Summed up:
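Wells coated with fibronectin at 37 °C, blocked with BSA. NIH-3T3 cell suspension plus peptide (50 µg/ml) or PBS control incubated 1 h at 37 °C. Non-adhered cells washed off; attached cells counted by microscope in 4 independent fields. Mean ± S.E. of triplicate measurements.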

For assay [3], the target named is T1, Syndecan-4 (Mus musculus). Briefly: Binding affinity to syndecan 4 in mouse NIH/3T3 cells assessed as induction of cell proliferation at 25 to 50 ug/ml after 2 days by MTT assay. Summed up:
(§1)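 NIH-3T3 cells with peptide at 25 and 50 µg/ml on fibronectin-coated, BSA-blocked wells, 2 days at 37 °C. MTT (0.5 mg/ml in phenol-red-free RPMI-1640) added for a further 3 h. Dye solubilized in acidic isopropanol (0.04 M HCl), absorbance read at 570 nm minus 650 nm background.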

For assay [4], the target named is T1, Syndecan-4 (Mus musculus). Kind of assay: Binding affinity to syndecan 4 in mouse NIH/3T3 cells assessed as increase in cell proliferation at 25 to 50 ug/ml after 2 days by MTT assay relative to TNIIIA2 peptide. Summed up:
as §1
On the technique in general: Tetrazolium dyes change colour on reduction, which living cells bring about.

Calls of active or inactive are those of the source. The calls are words filed in the database; no cut-off is given here.

Consider H-RSTDLPGLKAATHATITIRGVKC-OH, for which the outcome in assay [1] was inactive. In addition, the result in assay [2] was Active.

Consider H-RSTDLPGLKAATHYTITIAGVKC-OH, for which the outcome in assay [1] and in assay [2] was inactive. Moreover, in assay [3], the outcome was Active.

Turning to H-RSTDLPGLKAATHYTATIRGVKC-OH, the outcome in assay [1] and in assay [3] was inactive. Besides, in assay [2], the result was Active.

For H-RSTDLPGLKAATHYTIAIRGVKC-OH, the result in assay [2] was Active.

Turning to H-RSTDLPGLAAATHYTITIRGVKC-OH, in assay [4], the fold change (FC) came to 2. For the same substance, the outcome in assay [1] and in assay [2] was inactive.

Regarding H-RSTDLPGLKAATHYTITARGVKC-OH, the result in assay [1] and in assay [3] was inactive. The outcome in assay [2] was Active.

As to H-RSTDLPGLKAATHYAITIRGVKC-OH, the outcome in assay [2] was Active.

In the case of H-ASTDLPGLKAATHYTITIRGVKC-OH, the fold change (FC) in assay [4] stood at 2. In addition, the outcome in assay [1] and in assay [2] was inactive.

On to H-RSTDLPGLKAATHYTITIRGVKC-OH, for which the outcome in assay [1], in assay [2] and in assay [3] was Active.
